Assay results: paper PMC3068223 (Biochemistry, 2011)

How the values were obtained:
Format in all cases: biochemical
MOM-bound rat MAO B [1] = target: T1, MOM-bound rat MAO B (Rattus norvegicus, UniProt P19643); test: Rate of inactivation of MOM-bound recombinant rat MAO B; details: apparent pseudo-first order, 1 mM inhibitor, room temperature
T1 sequence (P19643 1-520): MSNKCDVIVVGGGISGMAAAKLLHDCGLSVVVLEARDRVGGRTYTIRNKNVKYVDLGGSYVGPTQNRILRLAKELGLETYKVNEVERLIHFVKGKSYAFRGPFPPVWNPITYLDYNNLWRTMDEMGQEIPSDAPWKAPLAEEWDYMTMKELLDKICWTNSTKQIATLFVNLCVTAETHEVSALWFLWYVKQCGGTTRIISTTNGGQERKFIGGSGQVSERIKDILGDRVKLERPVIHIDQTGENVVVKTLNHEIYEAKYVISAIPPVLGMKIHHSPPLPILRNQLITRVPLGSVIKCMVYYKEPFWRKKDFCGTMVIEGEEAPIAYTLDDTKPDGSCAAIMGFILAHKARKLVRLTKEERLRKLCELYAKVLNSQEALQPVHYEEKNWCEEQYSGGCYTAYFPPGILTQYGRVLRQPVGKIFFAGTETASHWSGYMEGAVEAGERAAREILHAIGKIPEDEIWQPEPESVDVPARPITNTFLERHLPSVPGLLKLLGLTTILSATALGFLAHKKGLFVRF

MOM-bound rat MAO A [2] = target: T2, MOM-bound rat MAO A (Rattus norvegicus, UniProt P21396); test: Rate of inactivation of MOM-bound recombinant rat MAO A; details: apparent pseudo-first order, 1 mM inhibitor, room temperature
T2 sequence (P21396 1-526): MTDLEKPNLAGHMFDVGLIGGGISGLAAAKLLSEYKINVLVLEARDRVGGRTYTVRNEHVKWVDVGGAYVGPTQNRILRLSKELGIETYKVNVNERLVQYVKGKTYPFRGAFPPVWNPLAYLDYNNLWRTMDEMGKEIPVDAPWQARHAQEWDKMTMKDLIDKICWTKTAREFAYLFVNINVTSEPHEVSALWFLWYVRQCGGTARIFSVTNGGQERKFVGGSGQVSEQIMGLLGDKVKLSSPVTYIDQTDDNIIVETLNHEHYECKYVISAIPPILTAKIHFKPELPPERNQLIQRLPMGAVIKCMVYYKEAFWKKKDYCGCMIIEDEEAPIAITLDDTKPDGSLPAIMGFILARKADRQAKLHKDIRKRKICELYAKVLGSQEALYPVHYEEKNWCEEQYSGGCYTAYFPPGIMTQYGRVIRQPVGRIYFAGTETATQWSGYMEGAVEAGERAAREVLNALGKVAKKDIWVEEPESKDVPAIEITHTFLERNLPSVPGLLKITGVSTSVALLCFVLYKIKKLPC
Procedure, shortened: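 Outer-membrane-bound rat MAO A came from Pichia pastoris KM71 mitochondria, isolated by osmotic shock, sonication and sucrose gradient. Membranes were incubated with 1 mM test compound at room temperature, with an uninhibited control. Remaining activity over time was followed spectrophotometrically at 25°C. Apparent pseudo-first-order rate constants were obtained from exponential fits of activity decay.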

purified rat MAO A = target: T3, purified rat MAO A (Rattus norvegicus, UniProt P21396); test: Rate of inactivation of purified rat MAO A; details: apparent pseudo-first order, 1 mM inhibitor, room temperature
T3 sequence (P21396 1-526): T2 sequence (P21396 1-526)
Procedure, shortened: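 Recombinant rat MAO A was purified from Pichia pastoris KM71, with d-amphetamine removed before kinetics. The enzyme was incubated with 1 mM test compound at room temperature, with an uninhibited control. Activity loss over time was measured spectrophotometrically with kynuramine in 50 mM potassium phosphate, pH 7.5, 0.5% reduced Triton X-100, at 25°C. Pseudo-first-order rate constants came from exponential decay fits.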

rat MAO A = target: T4, rat MAO A (Rattus norvegicus, UniProt P21396); test: Inhibition of recombinant rat MAO A in P. pastoris mitochondria; details: intact yeast mitochondria
T4 sequence (P21396 1-526): T2 sequence (P21396 1-526)

purified rat MAO B = target: T5, purified rat MAO B (Rattus norvegicus, UniProt P19643); test: Rate of inactivation of purified rat MAO B; details: apparent pseudo-first order, 1 mM inhibitor, room temperature
T5 sequence (P19643 1-520): T1 sequence (P19643 1-520)

rat MAO B = target: T6, rat MAO B (Rattus norvegicus, UniProt P19643); test: Inhibition of recombinant rat MAO B in P. pastoris mitochondria; details: intact yeast mitochondria
T6 sequence (P19643 1-520): T1 sequence (P19643 1-520)

MOM-bound rat MAO A [3] = target: T2, MOM-bound rat MAO A; test: Protease treatment of yeast recombinant MOM-bound rat MAO A; details: protease:protein 1:5 (w/w), room temperature
Procedure, shortened: (§1)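 Rat MAO A or MAO B was expressed in Pichia pastoris KM71. Outer membranes were isolated by osmotic shock, mild sonication and a 30–55% sucrose gradient. Membranes were incubated at room temperature with trypsin or β-chymotrypsin at a 1:5 (w/w) protease:protein ratio. Timed samples were quenched with 1 mM PMSF (final). Residual activity was measured spectrophotometrically as product formation at 25°C.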

MAO A = target: T7, MAO A (Rattus norvegicus, UniProt P21396); test: Protease treatment of rat liver mitochondria, MAO A activity; details: protease:protein 1:5 (w/w), room temperature
T7 sequence (P21396 1-526): T2 sequence (P21396 1-526)
Procedure, shortened: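 Rat liver mitochondria were isolated from a perfused Sprague-Dawley rat liver and purified on 30% Percoll. They were incubated at room temperature with trypsin at a 1:5 (w/w) protease:protein ratio. Samples taken over time were quenched with 1 mM PMSF (final). MAO A activity was measured polarographically as O2 uptake with serotonin in 50 mM potassium phosphate, pH 7.5, at 25°C.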

MOM-bound rat MAO B [4] = target: T1, MOM-bound rat MAO B; test: Protease treatment of yeast recombinant MOM-bound rat MAO B; details: protease:protein 1:5 (w/w), room temperature
Procedure, shortened: as §1

k (inactivation) MAO B (MOM) (MOM-bound rat MAO B [1]) | k (inactivation) MAO A (MOM) (MOM-bound rat MAO A [2]) | k (inactivation) MAO A (Purified) (purified rat MAO A) | k (inactivation) MAO B (Purified) (purified rat MAO B) | inactivation of yeast recombinant MOM-bound rat MAO A by protease (MOM-bound rat MAO A [3]) | MAO A activity lost (MAO A) | inactivation of yeast recombinant MOM-bound rat MAO B by protease (MOM-bound rat MAO B [4]) | Compound | inhibition of rat MAO A in intact mitochondria (rat MAO A) | inhibition of rat MAO B in intact mitochondria (rat MAO B)
too fast to measure | 44.8 ± 6.2 s⁻¹ | 9.4 ± 1.1 s⁻¹ | too fast to measure |  |  |  | C#CCN(C)Cc1ccccc1 [Pargyline, pargyline] | functions as an inhibitor with either enzyme | functions as an inhibitor with either enzyme
 |  |  |  | sensitive to trypsin | > 90% | no observable inactivation | trypsin |  | 
